Measured values published in the M2OR odorant receptor database.

Biological target: T1, OR2A7 (Homo sapiens) (UniProt Q96R45)
T1 sequence (whole entry): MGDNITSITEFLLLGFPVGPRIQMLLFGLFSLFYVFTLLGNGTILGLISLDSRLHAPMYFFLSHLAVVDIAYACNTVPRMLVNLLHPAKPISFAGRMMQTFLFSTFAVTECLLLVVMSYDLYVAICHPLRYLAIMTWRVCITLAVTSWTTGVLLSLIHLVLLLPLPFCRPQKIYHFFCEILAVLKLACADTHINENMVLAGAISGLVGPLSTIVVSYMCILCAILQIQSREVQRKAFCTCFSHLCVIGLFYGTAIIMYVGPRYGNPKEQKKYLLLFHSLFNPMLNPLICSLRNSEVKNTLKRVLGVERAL
Details: stereoisomer not certain
Outline: (§1)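 Each receptor–molecule pair is labelled responsive or non-responsive (inactive) according to whether the original authors judged the measured signal statistically different from baseline. The data were taken from the main text and supplementary material of published papers and checked for typos and inconsistencies. Assay methods differed by source, with transient luciferase assays in mammalian cell lines being common.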

Structure (SMILES)	odorant receptor agonist call;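 also: active if original authors judged signal statistically different from baseline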
CCCCCCCCCCCC(=O)O	active
CCCCCCCCCCCCCC(=O)O	inactive
CCC(=O)O	inactive
CCCCCCCC(=O)[O-].[H+]	active
CCC(O)CC	inactive
CCCCCCCCCC(=O)OCC	inactive
CCCCCCCCCCCCCC(=O)OC	inactive
C=C(C)C1CC=C(C)CC1 (stereo not drawn)	inactive
C=C1CCC2CC1C2(C)C (stereo not drawn)	active
CCCO	inactive
CCCCCCCC(=O)OC	inactive
O=c1ccc2ccccc2o1	inactive
CCCCCCCCCCCCO	inactive
CC(C=O)Cc1ccc(C(C)(C)C)cc1 (stereo not drawn)	active
CCCCCCCCCCCCCCCCCC(=O)[O-].[H+]	active
CCCCCCCC(=O)OCC	inactive
Cc1ccc(C(C)C)cc1	inactive
CC(CC=O)c1ccccc1 (stereo not drawn)	inactive
CCCCCCCCCC(=O)OC	inactive
CCCCCCCCCCCC(=O)OCC	inactive
Cc1cccc(C)c1C	inactive
CCCCCCCCCCCCCCCC(=O)OCC	inactive
CC(C)=CCCC(C)=CCO	inactive
CC(C)=CCCC(C)=CCCC(C)=CCO	inactive
COc1ccc2[nH]cc(CCNC(C)=O)c2c1	inactive
CCCCCCC(=O)[O-].[H+]	inactive
CCCC(=O)CC	inactive

Biological target: T2, OR2AG1 (Homo sapiens) (UniProt Q9H205)
T2 sequence (whole entry): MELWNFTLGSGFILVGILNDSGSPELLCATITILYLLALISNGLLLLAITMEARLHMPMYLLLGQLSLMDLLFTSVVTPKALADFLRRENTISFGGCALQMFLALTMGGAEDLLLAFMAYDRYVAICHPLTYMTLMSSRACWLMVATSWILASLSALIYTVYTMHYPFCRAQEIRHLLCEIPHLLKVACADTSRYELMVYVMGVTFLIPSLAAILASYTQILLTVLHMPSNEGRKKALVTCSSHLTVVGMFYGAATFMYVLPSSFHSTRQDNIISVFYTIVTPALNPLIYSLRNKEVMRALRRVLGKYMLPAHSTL
Details: stereoisomer not certain
Outline: as §1

Structure (SMILES)	odorant receptor agonist call;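 also: active if original authors judged signal statistically different from baseline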
CCCCCOC(=O)CCC	inactive
CCCC(C)C1OCC(C)(CCC)CO1 (stereo not drawn)	inactive
CC(C)C1OC(C)(C)OCC1(C)C (stereo not drawn)	inactive

Biological target: T3, OR2B11 (Homo sapiens) (UniProt Q5JQS5)
T3 sequence (whole entry): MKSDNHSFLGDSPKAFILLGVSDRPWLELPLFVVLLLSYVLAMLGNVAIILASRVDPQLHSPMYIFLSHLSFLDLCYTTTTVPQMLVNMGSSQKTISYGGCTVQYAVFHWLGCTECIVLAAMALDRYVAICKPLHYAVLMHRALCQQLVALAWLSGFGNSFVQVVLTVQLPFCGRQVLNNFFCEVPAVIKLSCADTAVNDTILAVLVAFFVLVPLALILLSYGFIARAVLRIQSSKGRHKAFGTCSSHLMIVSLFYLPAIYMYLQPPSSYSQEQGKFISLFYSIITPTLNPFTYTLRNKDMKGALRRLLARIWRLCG
Details: stereoisomer not certain
Outline: as §1

Structure (SMILES)	odorant receptor agonist call;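 also: active if original authors judged signal statistically different from baseline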
c1coc(CSSCc2ccco2)c1	active
C1CCC(SSC2CCCCC2)CC1	active
O=c1ccc2ccccc2o1	active
